Experimental data reported in the RNAGym collection of RNA variant scans (doi:10.1002/anie.201605470).

B1: Osa-1-4 twister ribozyme (parent)
chain: CCGCCUAACACUGCCAAUGCCGGUCCCAAGCCCGGAUAAAAGUGGAGGGGGCGG

Variants of: B1
Assay: self-cleavage, relative activity (ratio to wild type); higher = more cleavage; co-transcriptional
How it was run: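 A DNA template for a 54-nucleotide Oryza sativa twister ribozyme was synthesised with 97 % wild-type base and 1 % of each other base at the 48 positions downstream of the cleavage site. It was transcribed in vitro for 2 h at 37 °C, allowing co-transcriptional self-cleavage, then reverse-transcribed with a template-switching oligonucleotide, PCR-amplified and deep-sequenced. Cleavage status was scored from reads with or without upstream sequence. Relative activity is fraction cleaved normalised to wild type.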

Row | Variant | self-cleavage
1 | A40U G53C | 0.06
2 | A40U G53U | 0.11
3 | A40U G53A | 0.19
4 | A40U C33A | 0.07
5 | A40U C33U | 0.15
6 | A40U C33G | 0.06
7 | A41C C21G | 0.08
8 | A41C C21U | 1.04
9 | A41C C21A | 0.45
10 | A40U G48U | 0.04
11 | A40U G48C | 0.05
12 | A40U G48A | 0.06
13 | A41C A46C | 0.05
14 | A41C A46G | 0.06
15 | A41C A46U | 0.08
16 | A41C C15U | 0.36
17 | A41C C15A | 0.27
18 | A41C C15G | 0.14
19 | A41C C27A | 0.13
20 | A41C C27G | 0.06
21 | A41C C27U | 0.12
22 | A40G U24C | 0.08
23 | A40G U24A | 0.07
24 | A40G U24G | 0.02

Row | Variant | self-cleavage
25 | A41C C14G | 0.15
26 | A41C C14A | 0.07
27 | A41C C14U | 0.22
28 | A40U C14G | 0.13
29 | A40U C14U | 0.11
30 | A40U C14A | 0.15
31 | A40U G23C | 0.04
32 | A40U G23A | 0.11
33 | A40U G23U | 0.05
34 | A40U C27G | 0.06
35 | A40U C27A | 0.09
36 | A40U C27U | 0.1
37 | A41C A7C | 0.05
38 | A41C A7G | 0.18
39 | A41C A7U | 0.09
40 | A40U C26A | 0.05
41 | A40U C26G | 0.08
42 | A40U C26U | 0.14
43 | A40U G13A | 0.06
44 | A40U G13C | 0.02
45 | A40U G13U | 0.01
46 | A40U U37G | 0.94
47 | A40U U37A | 0.87
48 | A40U U37C | 0.77

Row | Variant | self-cleavage
49 | A40U | 0.85
50 | A40U G35U | 0.41
51 | A40U G35C | 0.09
52 | A40U G35A | 0.58
53 | A41C C26G | 0.09
54 | A41C C26A | 0.06
55 | A41C C26U | 0.8
56 | A40G U43G | 0.19
57 | A40G U43A | 0.21
58 | A40G U43C | 0.14
59 | A41C C20G | 0.13
60 | A41C C20A | 0.92
61 | A41C C20U | 0.95
62 | A40U C20A | 0.64
63 | A40U C20U | 0.81
64 | A40U C20G | 0.07
65 | A41C A8C | 0.09
66 | A41C A8U | 0.16
67 | A41C A8G | 0.24
68 | A41C C25U | 0.8
69 | A41C C25G | 0.08
70 | A41C C25A | 0.08
71 | A40U U12A | 1
72 | A40U U12C | 0.19

Row | Variant | self-cleavage
73 | A40U U12G | 0.36
74 | A40U A8G | 0.15
75 | A40U A8U | 0.07
76 | A40U A8C | 0.05
77 | A40U C32A | 0.07
78 | A40U C32G | 0.07
79 | A40U C32U | 0.08
80 | A41C | 0.99
81 | A40G U37C | 0.9
82 | A40G U37G | 1.02
83 | A40G U37A | 0.91
84 | A40U A41U | 0.83
85 | A40U A41G | 0.1
86 | A40U A41C | 0.87
87 | A40U U43C | 0.13
88 | A40U U43G | 0.1
89 | A40U U43A | 0.18
90 | A40U C21G | 0.05
91 | A40U C21A | 0.15
92 | A40U C21U | 0.59
93 | A40U G50A | 0.43
94 | A40U G50U | 0.34
95 | A40U G50C | 0.18
96 | A40U C15U | 0.1

Row | Variant | self-cleavage
97 | A40U C15A | 0.11
98 | A40U C15G | 0.11
99 | A40U C25U | 0.13
100 | A40U C25A | 0.06
101 | A40U C25G | 0.05
102 | A40U G30C | 0.04
103 | A40U G30U | 0.03
104 | A40U G30A | 0.03
105 | A40U G47A | 0.09
106 | A40U G47C | 0.06
107 | A40U G47U | 0.09
108 | A40G U18C | 0.72
109 | A40G U18A | 0.88
110 | A40G U18G | 0.76
111 | A40U C52A | 0.4
112 | A40U C52U | 0.74
113 | A40U C52G | 0.46
114 | A40U G34C | 0.15
115 | A40U G34A | 0.23
116 | A40U G34U | 0.18
117 | A40U U24A | 0.06
118 | A40U U24C | 0.09
119 | A40U U24G | 0.03
120 | A40U G44C | 0.43

Row | Variant | self-cleavage
121 | A40U G44A | 0.25
122 | A40U G44U | 0.26
123 | A40U C11U | 0.33
124 | A40U C11A | 0.1
125 | A40U C11G | 0.06
126 | A40U G22C | 0.06
127 | A40U G22A | 0.32
128 | A40U G22U | 0.21
129 | A40U U18C | 0.71
130 | A40U U18A | 0.77
131 | A40U U18G | 0.64
132 | A40U C9A | 0.09
133 | A40U C9G | 0.17
134 | A40U C9U | 0.2
135 | A40U G51C | 0.06
136 | A40U G51A | 0.18
137 | A40U G51U | 0.1
138 | A41C C11G | 0.24
139 | A41C C11A | 0.71
140 | A41C C11U | 0.81
141 | A40U A7U | 0.08
142 | A40U A7G | 0.13
143 | A40U A7C | 0.04
144 | A40U G42U | 0.06

Row | Variant | self-cleavage
145 | A40U G42C | 0.11
146 | A40U G42A | 0.1
147 | A40U C31A | 0.02
148 | A40U C31G | 0.07
149 | A40U C31U | 0.2
150 | A40U G45A | 0.07
151 | A40U G45C | 0.06
152 | A40U G45U | 0.07
153 | A40U G19C | 0.04
154 | A40U G19A | 0.17
155 | A40U G19U | 0.08
156 | A40U G49A | 0.07
157 | A40U G49U | 0.08
158 | A40U G49C | 0.05
159 | A40U G54U | 0.47
160 | A40U G54A | 0.25
161 | A40U G54C | 0.19
162 | A41C C9U | 0.79
163 | A41C C9G | 0.41
164 | A41C C9A | 0.39
165 | A40U A46C | 0.05
166 | A40U A46G | 0.05
167 | A40U A46U | 0.07
